pEC50, pIC50: −log10 of the molar value.
Assays:
[1] = molecular target: Human immunodeficiency virus type 1 integrase (Human immunodeficiency virus 1, UniProt Q7ZJM1); experiment: Inhibition of HIV1 integrase expressed in Escherichia coli assessed as strand transfer activity by scintillation proximity assay
Summary of the method: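 His6-tagged full-length HIV-1 IN (mutant) was preincubated 15 min at 22 °C with biotinylated U5 LTR donor DNA on streptavidin SPA beads, then [3H]-thymidine target DNA was added. Final: 2 pmol donor, 246 nM IN, 50 nM target, pH 7.2 MOPS, 4 mM MgCl2, 1% DMSO. Ran 50 min at 37 °C, stopped with EDTA/NaOH/CsCl, quench-corrected counts. IC50 from 4-parameter logistic fit, 2-3 replicates per concentration.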

[2] = tested on: Human immunodeficiency virus 1; experiment: Antiviral activity against HIV1 RF in human CEM-SS cells assessed inhibition of virus-induced cytopathic effect by XTT assay; assay type: functional, organism-based; details: Human immunodeficiency virus 1, RF
Summary of the method: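 CEM-SS cells (2×10^4/well) were infected with HIV-1 RF at an MOI giving 90% cell death by day 6. Compounds, in half-log dilutions with ≥2 replicate wells, were added at seeding before infection. On day 6, XTT/phenazine methosulfate was added for 4 h and read at A450. EC50 is the concentration restoring formazan to 50% of uninfected, compound-free cells.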

[3] = Cytotoxicity against human CEM-SS cells by XTT assay; assay type: cell-based
Summary of the method: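 Uninfected CEM-SS cells (2×10^4/well) were exposed for 6 days to half-log compound dilutions (≥2 replicate wells) added at seeding. Viability was read by XTT formazan (4 h, A450). CC50 was derived from the drop in formazan versus uninfected, compound-free cells.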

[4] = Metabolic stability in human hepatocytes assessed as extraction ratio after 4 hrs; assay type: ADME, cell-based, Hepatocyte
[5] = Metabolic stability in human liver microsomes assessed as extraction ratio after 4 hrs in presence of NADPH; assay type: ADME, Microsome
[6] = Mutagenic activity in Salmonella Typhimurium TA100 by Biolum Ames test; assay type: toxicity; details: salmonella enterica subsp. enterica serovar typhimurium
[7] = Mutagenic activity in Salmonella Typhimurium TA100 by Biolum Ames test in presence of metabolizing enzyme; assay type: toxicity; details: salmonella enterica subsp. enterica serovar typhimurium
[8] = Mutagenic activity in Salmonella Typhimurium TA98 by Biolum Ames test; assay type: toxicity; details: salmonella enterica subsp. enterica serovar typhimurium
[9] = Mutagenic activity in Salmonella Typhimurium TA98 by Biolum Ames test in presence of metabolizing enzyme; assay type: toxicity; details: salmonella enterica subsp. enterica serovar typhimurium

Sequence of Human immunodeficiency virus type 1 integrase (Q7ZJM1 whole entry): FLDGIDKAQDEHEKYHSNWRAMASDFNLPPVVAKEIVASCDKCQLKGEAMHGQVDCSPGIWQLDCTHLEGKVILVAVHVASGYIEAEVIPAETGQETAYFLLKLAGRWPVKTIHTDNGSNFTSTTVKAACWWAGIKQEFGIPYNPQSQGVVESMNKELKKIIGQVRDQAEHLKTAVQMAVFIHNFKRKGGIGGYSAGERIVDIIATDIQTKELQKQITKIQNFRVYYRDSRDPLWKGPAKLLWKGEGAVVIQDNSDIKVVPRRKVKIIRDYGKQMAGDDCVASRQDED

pIC50 [1] | hepatic extraction ratio at 4 h [4] | hepatic extraction ratio at 4 h [5] | Structure (SMILES) | pEC50 [2] | CC50 [3] [nM] | Activity [6] | Activity [7] | Activity [8] | Activity [9]
5.27 | – | – | O=C(O)c1cc2ccn(Cc3cccc(Cl)c3Cl)c2cn1 | – | – | – | – | – | –
6.35 | – | – | O=C(NO)c1cc2ccn(Cc3cccc(Cl)c3Cl)c2cn1 | 7.46 | > 320000 | – | – | – | –
5.10 | 0.93 | – | CC(C)N(O)C(=O)c1cc2ccn(Cc3ccc(F)cc3)c2cn1 | 5.46 | 36000 | – | – | – | –
6.99 | – | – | O=C(NO)c1cc2ccn(Cc3cccc(Cl)c3F)c2cn1 | 8.10 | > 320000 | – | – | – | –
6.88 | – | – | O=C(NO)c1cc2ccn(Cc3c(F)ccc(Cl)c3F)c2cn1 | 8.15 | > 1000 | – | – | – | –
5.49 | – | – | O=C(O)c1cc2ccn(Cc3cc(Cl)cs3)c2cn1 | – | – | – | – | – | –
5.24 | – | – | O=C(NO)c1cc2ccn(Cc3cccc(CO)n3)c2cn1 | 6.14 | > 10000 | – | – | – | –
6.45 | 1 | 0.68 | CONC(=O)c1cc2ccn(Cc3ccc(F)cc3F)c2cn1 | 7.68 | > 320000 | – | – | – | –
6.86 | 0.92 | – | O=C(NO)c1cc2ccn(Cc3ccc(F)cc3)c2cn1 | 8.05 | 159000 | – | – | – | –
6.09 | – | – | N#Cc1cc(F)ccc1Cn1ccc2cc(C(=O)NO)ncc21 | 6.92 | > 10000 | – | – | – | –
< 5.00 | – | – | N#Cc1ccc(Cn2ccc3cc(C(=O)NO)ncc32)cc1 | 5.92 | > 10000 | – | – | – | –
5.89 | – | – | NC(=O)c1cc(F)ccc1Cn1ccc2cc(C(=O)NO)ncc21 | 7.26 | > 10000 | – | – | – | –
4.64 | 1 | – | O=C(c1cc2ccn(Cc3ccc(F)cc3)c2cn1)N(O)Cc1ccccc1 | 6.48 | > 320000 | – | – | – | –
6.60 | – | – | CN(O)C(=O)c1cc2ccn(Cc3ccc(F)cc3)c2cn1 | – | 200000 | – | – | – | –
< 4.30 | – | – | O=C(O)c1cc2ccn(Cc3ccccc3F)c2cn1 | – | – | – | – | – | –
5.46 | – | – | O=C(O)c1cc2ccn(Cc3ccc(F)cc3F)c2cn1 | – | – | – | – | – | –

pIC50 [1] | hepatic extraction ratio at 4 h [4] | hepatic extraction ratio at 4 h [5] | Structure (SMILES) | pEC50 [2] | CC50 [3] [nM] | Activity [6] | Activity [7] | Activity [8] | Activity [9]
5.76 | – | – | NC(=O)c1cccc(Cn2ccc3cc(C(=O)NO)ncc32)c1 | 6.28 | > 10000 | – | – | – | –
6.02 | – | – | O=C(O)c1cc2ccn(Cc3cccc(Cl)c3F)c2cn1 | – | – | – | – | – | –
5.92 | – | – | O=C(O)c1cc2ccn(Cc3c(F)cc(Cl)cc3F)c2cn1 | – | – | – | – | – | –
5.43 | – | – | O=C(O)c1cc2ccn(Cc3ccc(F)c(F)c3F)c2cn1 | – | – | – | – | – | –
< 4.30 | 1 | 1 | CON(C)C(=O)c1cc2ccn(Cc3ccc(F)cc3F)c2cn1 | < 5.00 | > 10000 | – | – | – | –
6.22 | – | – | NC(=O)c1cc(Cn2ccc3cc(C(=O)NO)ncc32)ccc1F | 7.24 | > 10000 | – | – | – | –
7.08 | 0.9 | < 0.26 | O=C(NO)c1cc2ccn(Cc3ccc(F)cc3F)c2cn1 | 8.10 | > 320000 | Active | Active | Active | Active
6.11 | – | – | O=C(NO)c1cc2ccn(Cc3ccccn3)c2cn1 | 7.06 | > 10000 | – | – | – | –
6.21 | 0.96 | – | CCCN(O)C(=O)c1cc2ccn(Cc3ccc(F)cc3)c2cn1 | 6.46 | 26000 | – | – | – | –
5.77 | 0.95 | – | CC(C)CN(O)C(=O)c1cc2ccn(Cc3ccc(F)cc3)c2cn1 | 5.85 | 102000 | – | – | – | –
6.60 | 1 | < 0.36 | CN(O)C(=O)c1cc2ccn(Cc3ccc(F)cc3F)c2cn1 | 7.49 | 135000 | Not Active | Not Active | Not Active | Not Active
6.09 | 0.95 | – | O=C(c1cc2ccn(Cc3ccc(F)cc3)c2cn1)N(O)CCCO | 6.52 | 77000 | – | – | – | –
6.41 | – | – | O=C(NO)c1cc2ccn(Cc3ccc(Cl)s3)c2cn1 | 7.70 | > 10000 | – | – | – | –
5.13 | – | – | O=C(O)c1cc2ccn(Cc3ccc(F)cc3)c2cn1 | – | – | – | – | – | –
< 5.00 | – | – | NC(=O)c1ccc(Cn2ccc3cc(C(=O)NO)ncc32)cc1 | < 5.00 | > 10000 | – | – | – | –
5.79 | – | – | N#Cc1cccc(Cn2ccc3cc(C(=O)NO)ncc32)c1 | 6.30 | > 10000 | – | – | – | –
